# A selection: hits, their analogues and other compounds. The true share with any hit is near 3.3%.
# SENP7 inh: blocks the human protease SENP7; Q9BQF6; recombinant SENP7, Z-RLRGG-aminoluciferin luminescence, 40 min; inhibition, % at 5 µM; actives 1.5% (n = 330,000);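 active = inhibition above about 50% at the single test dose, limit read from the data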;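 note: plate controls were DMSO with enzyme for no effect and no enzyme buffer wells for full effect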
# SENP8 block-1: inhibitors of human SENP8 protease. actives 0.64% (n = 360,000). inhibition, % at 20 µM. recombinant SENP8, Nedd8 substrate fluorescence. AID 602440; in the data active = inhibition mostly above about 40%, no sharp cut-off; inactive = mostly below about 27%
# CendR NRP1 mod: alters CendR peptide binding to human NRP-1; O14786; FAM-RPARPAR peptide binding to NRP-1, fluorescence polarization; inhibition, % at 25 µM; actives 0.85% (n = 360,000); AID 602438;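 active = inhibition or corrected inhibition above about 18%, plus a signal ratio from 0.5 to 1.5, limit read from the data, passing the limit was not always enough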
# SENP1 inh: SENP1 (human) catalytic domain inhibition; Q9P0U3; recombinant SENP1 catalytic domain, CyPet-SUMO1-YPet FRET cleavage; inhibition, % at 10 µM; actives 0.21% (n = 360,000);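 active = inhibition at least 30% at 10 µM, raw YFP signal under a set limit, fluorescence ratio 0.5 to 1.5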;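 note: 0% = enzyme with DMSO and 100% = no enzyme wells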
#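 material = recombinant human SENP1 catalytic domain, His6-tagged | quantity = 20 pM enzyme | reagent = 25 nM SUMO1 FRET substrate | compound dosing = 10 µM single point, 0.5% DMSO | timing = 50 min enzyme reaction, room temperature, light-protected | detection = FRET, CFP and YFP emission | control set = no-enzyme low, enzyme-DMSO high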
# SENP8 block-2: blocks the human protease SENP8. Q96LD8. purified SENP8, Z-RLRGG-aminoluciferin cleavage, luminescence. inhibition, % at 10 µM. actives 1.2% (n = 330,000); in the data active = inhibition above about 50%
# SENP6 block: blocks the human protease SENP6; actives 1.8% (n = 330,000); Recombinant SENP6 catalytic domain, aminoluciferin luminescence; inhibition, % at 10 µM; Q9GZR1;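 active = inhibition above about 50% at the single tested dose, limit read from the data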;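 note: plate controls were DMSO wells with enzyme for no effect and DMSO wells lacking enzyme for full effect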
# Target sequence (Q9GZR1 628-1112 limits assumed): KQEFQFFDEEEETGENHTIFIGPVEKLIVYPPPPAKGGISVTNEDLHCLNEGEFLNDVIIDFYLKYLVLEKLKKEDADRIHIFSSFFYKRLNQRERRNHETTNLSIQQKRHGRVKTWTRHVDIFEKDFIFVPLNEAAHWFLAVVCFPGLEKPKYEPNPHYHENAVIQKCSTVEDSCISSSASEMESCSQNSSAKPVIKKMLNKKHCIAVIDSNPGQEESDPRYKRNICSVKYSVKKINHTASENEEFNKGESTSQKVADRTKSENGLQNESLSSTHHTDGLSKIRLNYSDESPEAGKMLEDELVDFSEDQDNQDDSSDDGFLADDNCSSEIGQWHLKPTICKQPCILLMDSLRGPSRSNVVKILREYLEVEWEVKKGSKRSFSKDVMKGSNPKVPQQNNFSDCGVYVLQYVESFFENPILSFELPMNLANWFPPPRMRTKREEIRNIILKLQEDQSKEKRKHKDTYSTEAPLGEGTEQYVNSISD
# Starred values were filed as active, the others as inactive; i = inactive; . = no result shown; ! = not active in a repeat.
SMILES,SENP7 inh,SENP8 block-1,CendR NRP1 mod,SENP1 inh,SENP8 block-2,SENP6 block
NC(=O)c1ccccc1NC(=O)C(c1ccccc1)c1ccccc1,-3.5,-120.1,40.2*,1.9,-10.2,-14.9
CC(=O)c1ccc(N2CCN(C(=O)CNS(=O)(=O)c3ccc4c(c3)OCCCO4)CC2)c(F)c1,-16.5,-38.7,-1.2,1.5,-18.9,-15.2
CCOC(=O)C1(C)C(C(=O)OC)=C(c2ccc(OC)cc2)c2ccccc2N1C(=O)OC (stereo unspecified),2.0,-7.1,6.2,-0.7,.,.
O=C(CSCc1ccccc1)Nc1ccc(S(=O)(=O)N2CCOCC2)cc1,-7.0,26.8,27.2*,2.6,-8.2,-29.3
O=C(C1=C[C@@H](c2csc3ccccc23)C[C@@H](OCCCCO)O1)N1CCN(Cc2ccc3c(c2)OCO3)CC1,-11.0,2.9,10.7,-3.5,-9.6,-10.8
Oc1[nH]c2ccccc2c1C=Nc1ccccc1,62.1*,38.2,0.4,-3.2,46.5,67.1*
CC(=O)N1Cc2cc(C(=O)NCC(F)(F)F)nc(-c3cccc(-c4cccnc4)c3)c2[C@@H]1CCO,.,10.0,-1.3,2.2,.,.
COc1cc(OC)cc(-c2nc(-c3cccs3)no2)c1,32.1,-17.4,-11.1,0.5,-1.1,-27.2
COCCCNC(=O)c1ccc2c3c(onc13)-c1ccccc1C2=O,17.6,106.0*,-6.0,7.8,37.9,54.1*
C[C@@H]1CN([C@H](C)CO)S(=O)(=O)c2ccc(-c3ccc(C(=O)N(C)C)cc3)cc2O[C@H]1CN(C)C(=O)Cc1ccccn1,.,11.2,-4.2,-0.2,.,.
Cc1ccccc1OCC(=O)N/N=C1\CCOc2c(C)cccc21,-8.5,-139.4,6.0,1.2,-7.9,-10.2
Cc1cc(C)c(C#N)c(N2CCCC(C(N)=O)C2)n1 (stereo unspecified),-9.0,i,-6.4,-10.2,-7.7,-9.8
N#C/C(=N\Nc1ccc(S(=O)(=O)N2CCc3ccccc32)cc1)C(N)=S,-5.7,41.2*,-12.5,4.2,-6.6,-19.9
C=CC[C@H](CC(=O)N[C@H](CO)Cc1ccccc1)C(=O)N[C@H](COC(=O)[C@H](CC=C)CC(=O)OC(C)(C)C)Cc1c[nH]c2ccccc12,-1.4,9.1,4.9,2.2,-6.1,-4.6
CC1(C(=O)Nc2ccc3c(c2)OCCO3)CN(S(C)(=O)=O)CC(=O)N1Cc1cccs1 (stereo unspecified),.,30.1,-3.5,-2.3,.,.
C=Cc1c(C)c2cc3[nH]c(cc4nc(cc5nc(cc1[nH]2)C(C)=C5CCC(=O)O)C(CCC(=O)O)=C4C)c(C)c3C=C,5.1,8.0,20.4*!,-7.0,11.3,-44.8
O=C(CSc1ccc(-c2ccc(F)cc2)nn1)NC1CCCCC1,5.6,12.2,18.6*,2.4,2.2,-11.6
O=[N+]([O-])c1ccc(/C=N/NC2=NS(=O)(=O)c3ccccc32)cc1,11.7,22.8,-3.5,3.8,-6.8,-10.9
COc1ccc(CNC(=O)COC(=O)CN2C(=O)C3CC=CCC3C2=O)cc1 (stereo unspecified),4.5,0.8,16.4,0.5,-4.7,18.0
O=C(Nc1ccc2c(c1)OCCO2)C1C(=O)Nc2ccccc2C(=O)N1C1CCCCC1 (stereo unspecified),.,-63.7,21.0*,0.5,.,.
CC(/C=N/NC(=O)c1sc(N)nc1C)=C\c1ccccc1,69.4*,-162.0,10.8,2.9,-0.8,35.7
C#CCOCCOCCOCCNc1nc(N2CCN(C(=O)CCCCCCCCCCNC(=O)Cn3cc(CCCCCN)nn3)CC2)nc(N2CCN(C(=O)CCCCCCCCCCNC(=O)[C@@H](CCC(=O)O)n3cc(CCCCCN)nn3)CC2)n1,-1.4,5.7,20.7*,-1.2,-0.8,-3.4
C=C1CCN([C@@H](CC(C)C)C(=O)NCc2ccc(Cl)c(Cl)c2)S(=O)(=O)c2ccccc21,-2.7,5.1,32.5*,-2.3,5.6,-3.7
Cc1ccc2nc(-c3ccccc3)c(Cc3ccccc3C(F)(F)F)n2c1,.,-240.8,-30.3,0.5,.,.
N#CC(C#N)=NNc1ccc(S(=O)(=O)N2CCCC2)cc1,-3.4,47.3*,2.8,0.4,-8.9,1.8
CCc1ccc(N2C=C(C(=O)OC)C(c3cccc4ccccc34)C(C#N)=C2N)cc1 (stereo unspecified),.,-109.2,-7.2,-8.6,.,.
CC(NNC(=S)N1CCN(c2ccccn2)CC1)c1nccc2ccccc12 (stereo unspecified),.,1.9,24.4*,1.2,.,.
